Screens from PubChem.
pPAFAH inh – inhibitors of human plasma PAF acetylhydrolase (pPAFAH). Q13093. AID 463082. inhibition, % at 3.39 µM. recombinant pPAFAH, FP-rhodamine probe fluorescence polarization. 330,000 compounds, 1.5% hits;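 active = inhibition above the mean inhibition across the screen plus 3 SD, cut at about 25% in these data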;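 note: inhibitors block binding of the rhodamine activity-based probe so polarization drops; 0% = enzyme with DMSO and 100% = wells lacking pPAFAH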
Apaf-1 inh – inhibitors of human Apaf-1 apoptosome; 330,000 compounds, 0.71% hits; inhibition, % at 20 µM; reconstituted apoptosome caspase-3 activity, DEVD-Rh110 fluorescence; O14727; active = inhibition of at least 40% at 20 µM;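 note: plate controls were DMSO wells for no effect and DEVD-CHO caspase inhibitor wells for full effect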
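Material: reconstituted apoptosome with Apaf-1, cytochrome c, caspase-9, procaspase-3, dATP; medium: pH 7.5 Hepes buffer with CHAPS, BSA, DTT; also added: cytochrome c and DEVD-Rh110 substrate; timing: 30 min plus 50 min, RT; signal: Rh110 fluorescence intensity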
PAFAH2 inh – inhibitors of human PAFAH2; Q99487; recombinant PAFAH2, FP-rhodamine activity probe, fluorescence polarization; inhibition, % at 3.39 µM; 340,000 compounds, 0.99% hits;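 active = inhibition above the mean over all tested compounds plus 3 SD, cut at about 30% in these data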;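 note: inhibitors block probe labeling of enzyme so polarization drops; 0% = enzyme with DMSO and 100% = wells lacking PAFAH2 protein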
PREPL inhibitor – inhibits the human prolyl oligopeptidase-like enzyme; inhibition, % at 5.96 µM; recombinant PREPL, fluorescence polarization activity-based probe; AID 2751; 320,000 compounds, 0.68% hits; in the data active = inhibition above about 43%;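 note: 0% = enzyme with DMSO and 100% = wells lacking enzyme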
PAFAH1B3 FP inh – inhibitors of human PAFAH1B3; recombinant PAFAH1B3, FP-rhodamine probe, fluorescence polarization; inhibition, % at 3.39 µM; 340,000 compounds, 0.28% hits; AID 492972;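 active = inhibition above the screen-wide average of all tested compounds plus 3 SD, cut at about 25% in these data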;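 note: 0% = enzyme with DMSO only and 100% = wells lacking PAFAH1B3 protein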
Target sequence (Q15102 whole entry, looked up): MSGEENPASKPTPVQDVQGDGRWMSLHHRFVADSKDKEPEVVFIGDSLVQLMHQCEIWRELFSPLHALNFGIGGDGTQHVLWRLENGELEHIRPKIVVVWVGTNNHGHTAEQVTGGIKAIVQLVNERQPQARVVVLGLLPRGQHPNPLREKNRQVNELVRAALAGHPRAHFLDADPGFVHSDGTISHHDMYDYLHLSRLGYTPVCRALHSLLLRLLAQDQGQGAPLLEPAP
PAFAH1B2 FP inh – inhibitors of human PAFAH1B2 | P68402 | recombinant PAFAH1B2, FP-rhodamine activity probe, fluorescence polarization | inhibition, % at 3.39 µM | 340,000 compounds, 1.2% hits;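 active = inhibition above the mean of all tested compounds plus 3 SD, cut at about 24% in these data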;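 note: 0% = enzyme with DMSO and 100% = wells lacking PAFAH1B2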
Target sequence (P68402 whole entry, looked up): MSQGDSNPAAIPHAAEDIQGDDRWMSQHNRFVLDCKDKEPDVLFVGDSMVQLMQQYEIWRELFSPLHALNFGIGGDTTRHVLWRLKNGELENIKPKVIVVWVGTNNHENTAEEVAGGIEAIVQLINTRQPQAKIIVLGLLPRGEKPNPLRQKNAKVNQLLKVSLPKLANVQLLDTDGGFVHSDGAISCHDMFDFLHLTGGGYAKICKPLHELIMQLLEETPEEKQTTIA
PAFAH2 confirm – PAFAH2 (human) inhibition, confirmed; shares compounds with PAFAH2 inh; recombinant PAFAH2, FP-rhodamine activity probe, fluorescence polarization; inhibition, % at 3.39 µM; 2,300 compounds, 65% hits;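 active = mean inhibition over three repeats above a set limit taken from the earlier primary screen, cut at about 30% in these data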;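 note: inhibitor blocks binding of rhodamine activity probe so polarization falls; 0% = enzyme with DMSO and 100% = wells lacking PAFAH2 protein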
The depositor's hits bear a star; nt = no result shown. A selection: hits, their analogues and other compounds. The true share with any hit is near 3.5%.

SMILES	pPAFAH inh	Apaf-1 inh	PAFAH2 inh	PREPL inhibitor	PAFAH1B3 FP inh	PAFAH1B2 FP inh	PAFAH2 confirm
Cc1cc(C)c(S(=O)(=O)N2CCN(C(=O)N3CCCCC3)CC2)c(C)c1	1	5	34*	2	8	-3	30*
COc1ccccc1NC(=O)c1nn(C)c(C(=O)Nc2ccccc2OC)c1[N+](=O)[O-]	9	14	-2	6	-2	5	nt
CN(CC(=O)Nc1ccccc1C(F)(F)F)C(=O)c1cc(-c2cccs2)nn1-c1ccccc1	3	12	-3	-12	10	3	nt
S=c1[nH]nc(-c2ccc(Cl)cc2)n1/N=C/c1ccco1	4	-4	8	8	6	6	nt
CN(C)S(=O)(=O)c1cccc(NC(=O)COC(=O)CCC(=O)c2cccs2)c1	2	-4	5	1	-2	1	nt
O=C(NC(Cc1ccccc1)C(=O)N1CCN(S(=O)(=O)c2ccccc2)CC1)c1ccccc1 (centres undefined)	-6	7	1	33	-7	8	nt
O=C1CN(CC(=O)NC(=O)NCc2ccccc2)CCN1	1	0	-3	1	9	-2	nt
COc1ccc(OC)c(Cc2nnc(CCC(=O)NC3CCCCCCC3)o2)c1	2	-2	5	3	7	7	nt
O=C(Nc1nnc(SCc2ccccc2Cl)s1)C1COc2ccccc2O1 (centres undefined)	5	2	52*	2	5	11	41*
NC(=O)Nc1ccc(C(=O)OCC(=O)c2c[nH]c3ccccc23)cc1	7	-2	36*	-13	11	1	30
COc1cc(C2SCC(=O)N2c2c(C)n(C)n(-c3ccccc3)c2=O)ccc1O (centres undefined)	-4	-1	-3	7	2	-2	nt
Cn1nc(-c2ccccc2)c(C(=O)NCC(=O)O)c1Cl	3	-8	-1	-9	8	2	nt
Cc1cc(C(=O)OCC(=O)NC2CCCCC2)c(C)o1	7	0	84*	0	-5	0	63*
CCCc1cc(=O)[nH]c(SCC(=O)N2CC3(C)CC2CC(C)(C)C3)n1 (centres undefined)	1	-10	36*	1	7	22	15
Cc1ccc(C(=O)OCC(=O)NCCc2ccc(F)cc2)cc1S(=O)(=O)N1CCOCC1	15	-11	47*	14	-5	6	37*
COc1ccc(C(=O)OCC(=O)NC(C)CCc2ccccc2)cc1 (centres undefined)	8	4	75*	10	7	7	68*
CC(OC(=O)Cc1c[nH]c2ccccc12)C(=O)c1ccccc1 (centres undefined)	-2	21	-2	12	10	3	nt
COc1cccc(C(=O)O/N=C(\N)Cc2ccc(Cl)cc2)c1	19	11	69*	10	4	5	56*
Cc1cccc(Cn2c(N3CCN(CCO)CC3)nc3c2c(=O)[nH]c(=O)n3C)c1	10	-24	6	7	0	3	nt
O=C(COC(=O)CC1CC2CCC1C2)Nc1ccccc1[N+](=O)[O-] (centres undefined)	18	17	66*	12	14	10	59*
COc1ccc(NS(=O)(=O)c2cc(C(=O)OC(C)C(=O)N3CCOCC3)ccc2Cl)cc1 (centres undefined)	1	-7	-1	-4	12	1	nt
O=c1c(-c2ccc(O)cc2)coc2cc(OC3OC(CO)C(O)C(O)C3O)cc(O)c12 (centres undefined)	-5	10	-6	-2	2	8	nt
O=c1oc2ccc(Br)cc2cc1S(=O)(=O)c1ccc(F)cc1	5	3	80*	-6	-1	11	63*
Cc1cc(NC(=O)Cc2ccccc2C)no1	5	-1	0	-11	15	6	nt
CC(=O)c1ccc(S(=O)(=O)NCCc2cn3ccc(C)cc3n2)cc1	8	-4	2	3	4	5	nt
SMILES	pPAFAH inh	Apaf-1 inh	PAFAH2 inh	PREPL inhibitor	PAFAH1B3 FP inh	PAFAH1B2 FP inh	PAFAH2 confirm
CCOC(=O)c1c(C)[nH]c(C(=O)OCC(=O)NC2(C#N)CCCCC2)c1C	5	7	57*	-1	3	1	52*
CC1(C)CC(=O)C/C(=N/NC(=O)COc2ccc3ccccc3c2Br)C1	8	5	30*	31	4	9	16
CN(C)C(=O)c1ccc(NC(=O)c2cccnc2)cc1	2	7	-4	1	-1	-3	nt
COc1ccc(/C=C/C(=O)OCC(=O)Nc2ccc(C)cc2)cc1S(=O)(=O)N1CCOCC1	1	4	71*	-2	-4	0	73*
COc1ccc(/C=C/C(=O)OCC(=O)NC(=O)NC(C)(C)C)cc1	1	10	38*	4	2	8	20
O=C(COC(=O)c1ccc(-n2cnnn2)cc1)Nc1cc(Cl)ccc1F	-5	-12	34*	-6	-4	-1	28
COCC(=O)Nc1cccc(Br)c1	2	3	0	-4	2	1	nt
CN(C)S(=O)(=O)c1cccc(NC(=O)C2CCN(S(=O)(=O)c3cccs3)CC2)c1	-1	-4	2	0	9	-1	nt
Fc1cccc(/C=N/Nc2cc(N3CCOCC3)ncn2)c1	7	0	3	-9	3	3	nt
Nc1cc(Cl)ccc1C(=O)OCC(=O)NC1CCCCCCC1	7	-2	47*	10	0	1	41*
CCCCNc1c(C(=O)OCC)c(C)nc2c1cnn2CC	0	6	7	4	9	-4	nt
O=C(COC(=O)/C=C/c1ccco1)NC1CCCCC1	7	-3	77*	3	4	1	82*
O=[N+]([O-])c1c(O)c(Cl)cc(Cl)c1Cl (tested in a mixture with another compound)	nt	nt	-2	nt	3	12	nt
Cn1cc([N+](=O)[O-])c(C(=O)NCc2cc3cc(Cl)ccc3[nH]2)n1	7	-5	-2	19	4	0	nt
Cc1ccc(C(=O)Nc2ccc3c(c2)OCO3)o1	3	0	-1	15	5	-1	nt
Cc1ccc2c(c1)c1c3n2CCN(C(=O)C2CC2)C3CCC1 (centres undefined)	10	23	-2	8	0	9	nt
